Active and inactive are the calls of the source. No cut-off for these calls is given here.
Experiments:
[1] = biological target: T1, Leucyl-cystinyl aminopeptidase (Mus musculus, UniProt Q8C129); experiment: Inhibition of recombinant mouse C-terminal His6-tagged IRAP expressed in baculovirus infected BTA-TN-5B1-4 insect cells using L-AMC as substrate measured after 1 hr by fluorescence assay
T1 sequence (Q8C129 whole entry): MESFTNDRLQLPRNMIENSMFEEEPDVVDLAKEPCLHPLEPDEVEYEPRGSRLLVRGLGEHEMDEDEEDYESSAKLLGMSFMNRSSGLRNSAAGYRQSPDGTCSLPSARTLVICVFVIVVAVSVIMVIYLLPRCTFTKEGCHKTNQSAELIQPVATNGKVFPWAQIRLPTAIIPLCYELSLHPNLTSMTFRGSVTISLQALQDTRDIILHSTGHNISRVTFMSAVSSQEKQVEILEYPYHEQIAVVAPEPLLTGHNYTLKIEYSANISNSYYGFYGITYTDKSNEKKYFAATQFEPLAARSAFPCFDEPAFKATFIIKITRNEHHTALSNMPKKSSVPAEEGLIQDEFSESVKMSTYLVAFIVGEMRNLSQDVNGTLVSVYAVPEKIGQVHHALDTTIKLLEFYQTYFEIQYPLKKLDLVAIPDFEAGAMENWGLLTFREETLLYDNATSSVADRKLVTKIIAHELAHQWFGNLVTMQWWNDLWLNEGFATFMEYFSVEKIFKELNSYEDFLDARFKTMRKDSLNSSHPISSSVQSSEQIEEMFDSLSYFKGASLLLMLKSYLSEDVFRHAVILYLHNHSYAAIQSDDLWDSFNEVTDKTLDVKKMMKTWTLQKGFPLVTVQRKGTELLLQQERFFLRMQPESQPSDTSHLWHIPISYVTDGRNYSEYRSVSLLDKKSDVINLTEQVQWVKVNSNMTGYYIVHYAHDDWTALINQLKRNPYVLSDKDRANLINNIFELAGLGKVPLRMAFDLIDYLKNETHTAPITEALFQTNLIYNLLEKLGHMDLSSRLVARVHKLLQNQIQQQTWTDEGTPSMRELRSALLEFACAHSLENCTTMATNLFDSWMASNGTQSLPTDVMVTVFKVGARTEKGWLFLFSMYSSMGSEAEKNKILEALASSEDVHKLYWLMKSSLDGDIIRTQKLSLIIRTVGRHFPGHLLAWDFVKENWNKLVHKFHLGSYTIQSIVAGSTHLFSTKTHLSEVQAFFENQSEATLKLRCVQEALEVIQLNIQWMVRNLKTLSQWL

[2] = Activation of recombinant human C-terminal His6-tagged ERAP1 5-SNP mutant expressed in baculovirus infected BTA-TN-5B1-4 insect cells using L-AMC as substrate measured after 1 hr by fluorescence assay
[3] = biological target: T2, Endoplasmic reticulum aminopeptidase 1 (Homo sapiens, UniProt Q9NZ08); experiment: Competitive inhibition of recombinant human C-terminal His6-tagged ERAP1 expressed in baculovirus infected BTA-TN-5B1-4 insect cells using varying levels of LVAFKARKF as substrate measured at 2.5 mins interval for 20 mins by ABTS reagent based horseradish peroxidase-coupled Michaelis-Menten equation analysis
[4] = biological target: T2, Endoplasmic reticulum aminopeptidase 1; experiment: Activation of recombinant human C-terminal His6-tagged ERAP1 expressed in baculovirus infected BTA-TN-5B1-4 insect cells assessed as increase in Vmax/[…] ratio using varying levels of L-pNA as substrate incubated for 1 hr and measured for 5 to 10 mins by […] Michaelis-Menten equation analysis relative to control
Outline: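 ERAP1 initial rates measured under steady-state conditions with the chromogenic substrate leucine p-nitroanilide (L-pNA), allowing a wide substrate range, across several compound concentrations. Rate-versus-substrate curves were fit to an allosteric Michaelis-Menten equation with a Hill coefficient to give V_max and K_half at each compound level. Activity was expressed as V_max/K_half relative to no-compound control.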

[5] = biological target: T2, Endoplasmic reticulum aminopeptidase 1; experiment: Activation of recombinant human C-terminal His6-tagged ERAP1 expressed in baculovirus infected BTA-TN-5B1-4 insect cells using L-AMC as substrate measured after 1 hr by fluorescence assay
[6] = biological target: T3, Antigen peptide transporter 1/2 (Homo sapiens) (UniProt Q03518+Q03519); experiment: (§1) Inhibition of TAP1/2 in human HeLa cells stably expressing H-2 Kb infected with vaccinia virus containing Ub-SIINFEKL epitope assessed as suppression of Ub-SIINFEKL binding to MHC1 H-2 Kb at cell surface by measuring reduction in 25D1 staining at 50 uM measured after 16 to 24 hrs by flow cytometric method; assay type: cell-based
[7] = biological target: T2, Endoplasmic reticulum aminopeptidase 1; experiment: Inhibition of recombinant human C-terminal His6-tagged ERAP1 expressed in baculovirus infected BTA-TN-5B1-4 insect cells using WRCYEKMALK as substrate measured after 10 mins by LC-MS analysis
[8] = biological target: T2, Endoplasmic reticulum aminopeptidase 1; experiment: Activation of recombinant human C-terminal His6-tagged ERAP1 expressed in baculovirus infected BTA-TN-5B1-4 insect cells at 10.7 uM using L-AMC as substrate measured after 1 hr by fluorescence assay relative to control
[9] = Activation of recombinant human C-terminal His6-tagged ERAP1 allele 2 mutant expressed in baculovirus infected BTA-TN-5B1-4 insect cells using L-AMC as substrate measured after 1 hr by fluorescence assay
[10] = biological target: T2, Endoplasmic reticulum aminopeptidase 1; experiment: as §1, with “ERAP1” for “TAP1/2”, “ss-LEQLE-SIINFEKL” for “Ub-SIINFEKL”, “staining” for “staining at 50 uM”; assay type: cell-based
[11] = Activation of recombinant human C-terminal His6-tagged ERAP1 allele 3 mutant expressed in baculovirus infected BTA-TN-5B1-4 insect cells using L-AMC as substrate measured after 1 hr by fluorescence assay
[12] = biological target: T2, Endoplasmic reticulum aminopeptidase 1; experiment: Inhibition of recombinant human C-terminal His6-tagged ERAP1 expressed in baculovirus infected BTA-TN-5B1-4 insect cells using L-AMC as substrate measured after 1 hr by fluorescence assay
[13] = biological target: T2, Endoplasmic reticulum aminopeptidase 1; experiment: Competitive inhibition of recombinant human C-terminal His6-tagged ERAP1 expressed in baculovirus infected BTA-TN-5B1-4 insect cells using varying levels of L-pNA as substrate incubated for 1 hr and measured for 5 to 10 mins by […] Michaelis-Menten equation analysis
[14] = biological target: T3, Antigen peptide transporter 1/2 (Homo sapiens); experiment: Inhibition of TAP1/2 in human HeLa cells stably expressing H-2 Kb infected with vaccinia virus containing Ub-SIINFEKL epitope assessed as suppression of Ub-SIINFEKL binding to MHC1 H-2 Kb at cell surface by measuring reduction in 25D1 staining measured after 16 to 24 hrs by flow cytometric method; assay type: cell-based

T2 sequence (Q9NZ08 whole entry): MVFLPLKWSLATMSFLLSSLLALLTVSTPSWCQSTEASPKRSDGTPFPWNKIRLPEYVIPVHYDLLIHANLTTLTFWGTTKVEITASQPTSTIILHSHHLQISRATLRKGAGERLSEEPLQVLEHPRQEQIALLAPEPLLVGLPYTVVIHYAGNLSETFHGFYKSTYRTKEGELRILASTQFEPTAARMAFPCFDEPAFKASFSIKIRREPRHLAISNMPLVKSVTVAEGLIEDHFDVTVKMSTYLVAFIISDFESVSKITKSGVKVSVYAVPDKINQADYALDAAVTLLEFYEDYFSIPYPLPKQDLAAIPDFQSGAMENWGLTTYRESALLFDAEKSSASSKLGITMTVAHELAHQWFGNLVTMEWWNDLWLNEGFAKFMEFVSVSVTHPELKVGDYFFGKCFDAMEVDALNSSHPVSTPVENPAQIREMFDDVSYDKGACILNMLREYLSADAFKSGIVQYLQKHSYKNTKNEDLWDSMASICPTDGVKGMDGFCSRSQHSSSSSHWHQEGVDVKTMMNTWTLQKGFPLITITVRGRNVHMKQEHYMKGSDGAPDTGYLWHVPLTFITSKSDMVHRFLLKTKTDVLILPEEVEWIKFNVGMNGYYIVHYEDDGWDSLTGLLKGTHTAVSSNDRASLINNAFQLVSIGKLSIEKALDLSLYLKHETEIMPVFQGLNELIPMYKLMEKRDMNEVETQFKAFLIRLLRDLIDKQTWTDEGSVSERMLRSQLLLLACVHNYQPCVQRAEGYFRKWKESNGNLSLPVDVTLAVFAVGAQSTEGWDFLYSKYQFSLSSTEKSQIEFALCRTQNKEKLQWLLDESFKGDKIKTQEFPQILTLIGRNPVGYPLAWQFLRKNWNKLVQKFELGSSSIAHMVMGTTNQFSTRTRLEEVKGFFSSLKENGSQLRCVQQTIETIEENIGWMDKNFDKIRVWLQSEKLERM

SMILES: O=C(O)c1ccc(Cl)c(S(=O)(=O)Nc2cc(C(F)(F)F)ccc2N2CCCCC2)c1
- IC50 [1]: > 200 µM

SMILES: COc1ccc(C(=O)O)cc1S(=O)(=O)Nc1cc(C(F)(F)F)ccc1N1CCCCC1
- AC50 [2]: 2.7 µM
- Ki [3]: 3.8 µM
- fold change (FC) [4]: < 1.8
- inhibition (INH) ([1]; mouse, 1 h): Not Active
- AC50 [5]: 4.1 µM
- inhibition [6]: inactive
- IC50 [7]: 5.3 µM
- Activity [8]: > 40%
- AC50 [9]: 0.88 µM
- IC50 [10]: 1 µM
- AC50 [11]: 3.1 µM

SMILES: COc1ccc(C(=O)O)cc1S(=O)(=O)Nc1cc(C)ccc1N1CCCCC1
- IC50 [1]: > 200 µM

SMILES: COc1ccc(C(=O)O)cc1S(=O)(=O)Nc1cc(F)ccc1N1CCCCC1
- IC50 [1]: > 200 µM

SMILES: CC(C)C[C@H](N)CS
- inhibition [6]: inactive

SMILES: N=C(NCCc1c[nH]c2ccccc12)NS(=O)(=O)c1cc(F)ccc1F
- IC50 [12]: 9.2 µM
- Ki [13]: 51.7 µM
- inhibition [6]: Active

SMILES: O=C(O)c1cccc(S(=O)(=O)Nc2cc(C(F)(F)F)ccc2N2CCCCC2)c1
- IC50 [1]: > 200 µM

SMILES: COC(=O)c1ccc(OC)c(S(=O)(=O)Nc2cc(C(F)(F)F)ccc2N2CCCCC2)c1
- inhibition [14]: Active
- IC50 [1]: > 200 µM

SMILES: O=C(O)c1ccc(Br)c(S(=O)(=O)Nc2cc(C(F)(F)F)ccc2N2CCCCC2)c1
- IC50 [1]: > 200 µM

SMILES: COc1ccc(C(=O)O)cc1S(=O)(=O)Nc1cc(C(F)(F)F)ccc1N1CCN(C)CC1
- IC50 [1]: > 200 µM

SMILES: COc1ccc(C(=O)O)cc1S(=O)(=O)Nc1ccccc1N1CCCCC1
- IC50 [1]: > 200 µM
